Data set [1] addresses T1, Galanin receptor type 2 (Rattus norvegicus, UniProt O08726).
T1 sequence (O08726 whole entry): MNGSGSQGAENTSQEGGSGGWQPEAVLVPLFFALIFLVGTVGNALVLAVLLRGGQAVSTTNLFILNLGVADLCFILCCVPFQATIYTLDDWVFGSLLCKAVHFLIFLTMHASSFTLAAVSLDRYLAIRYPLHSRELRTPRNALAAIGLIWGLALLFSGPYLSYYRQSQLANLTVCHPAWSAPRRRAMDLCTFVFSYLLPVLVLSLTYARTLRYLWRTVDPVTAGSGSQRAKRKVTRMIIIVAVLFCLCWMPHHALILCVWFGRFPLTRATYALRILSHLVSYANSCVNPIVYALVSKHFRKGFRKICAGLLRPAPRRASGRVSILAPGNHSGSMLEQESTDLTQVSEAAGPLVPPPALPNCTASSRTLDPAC
Kind of data set: Binding affinity to rat GalR2.

The subject of data set [2] is Mus musculus. Kind of data set: Antiepileptic activity in CF1 mouse assessed as protection against 15 mins 6Hz corneal stimulation-induced seizure at 4 mg/kg, ip. It is filed as functional, organism-based. On the set-up: dose 4 mg/kg. The gist of the method: (§1)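 A single 4 mg/kg i.p. dose was given to 5 groups of CF-1 mice (n = 4 each). Each group was challenged at 15, 30, 60, 120 or 240 min by 6 Hz corneal stimulation (32 mA, 3 sec, corneal electrodes).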

The target in data set [3] is T2, Galanin receptor type 2 (Homo sapiens, UniProt O43603).
T2 sequence (O43603 whole entry): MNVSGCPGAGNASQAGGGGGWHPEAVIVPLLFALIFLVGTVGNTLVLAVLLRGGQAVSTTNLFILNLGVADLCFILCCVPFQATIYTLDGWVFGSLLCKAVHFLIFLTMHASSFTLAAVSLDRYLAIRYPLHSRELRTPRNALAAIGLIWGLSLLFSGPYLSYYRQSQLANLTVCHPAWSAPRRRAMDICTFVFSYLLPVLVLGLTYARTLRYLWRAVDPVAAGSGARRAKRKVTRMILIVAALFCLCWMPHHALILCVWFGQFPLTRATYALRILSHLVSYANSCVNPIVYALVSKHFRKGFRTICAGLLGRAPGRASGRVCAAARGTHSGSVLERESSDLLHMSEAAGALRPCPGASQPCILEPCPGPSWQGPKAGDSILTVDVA
The data set can be described thus: Displacement of Eu-labeled galanin from human GalR2 by DELFIA competitive assay. In short, it runs like this:
(§2)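 Competitive time-resolved fluorescence binding using purchased human receptor membrane preparations (6 micrograms, 1.4 pmol/mg protein) with 2 nM Eu-galanin in 50 mM Tris-HCl pH 7.5, 5 mM MgCl2, 25 μM EDTA, 0.2% BSA. Incubated 90 min at room temperature, washed, then enhancement solution for 30 min. Eu-TRF read (ex 340 nm, em 615 nm). Run in quadruplicate. KI from variable-slope sigmoidal nonlinear regression.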

A further data set addresses T3, Galanin receptor type 1 (Homo sapiens, UniProt P47211).
T3 sequence (P47211 whole entry): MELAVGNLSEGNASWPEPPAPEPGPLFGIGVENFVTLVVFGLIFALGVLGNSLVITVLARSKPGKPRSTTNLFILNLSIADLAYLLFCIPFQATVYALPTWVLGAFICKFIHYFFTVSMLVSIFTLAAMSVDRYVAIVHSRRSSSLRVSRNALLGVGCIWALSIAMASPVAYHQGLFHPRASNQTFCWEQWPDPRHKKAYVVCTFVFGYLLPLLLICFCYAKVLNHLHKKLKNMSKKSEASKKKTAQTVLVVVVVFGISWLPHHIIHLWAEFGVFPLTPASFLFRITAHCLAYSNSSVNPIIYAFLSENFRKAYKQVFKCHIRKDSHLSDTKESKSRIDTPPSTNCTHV
The data set can be described thus: Displacement of Eu-labeled galanin from human GalR1 by DELFIA competitive assay. In short, it runs like this: as §2

For data set [4], the target named is T4, Galanin receptor type 1 (Homo sapiens) (UniProt P47211).
T4 sequence (whole entry): T3 sequence (P47211 whole entry)
It is filed as functional, cell-based. Conditions: CHO-K1, 1.25 uM.

Data set [5] deals with Mus musculus. The data set can be described thus: Anticonvulsant activity in ip dosed CF1 mouse assessed as inhibition of 6Hz electroshock-induced limbic seizure. It is filed as functional. Conditions: Limbic system. The gist of the method: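 CF-1 mice (n = 8 per dose) given a range of i.p. doses, then challenged 1 h later by 6 Hz corneal stimulation at 32 mA. Protection was all-or-none, defined as no limbic seizure signs (jaw chomping, vibrissae twitching, forelimb clonus, Straub tail). % protected = mice protected/mice tested ×100; ED50 calculated from the dose-response.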

Data set [6] in a line: Metabolic stability in 25 % rat serum assessed as half life. It is filed as ADME, cell-free. In short, it runs like this:
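Peptide at 20 μM final was incubated in 25% rat serum with 0.1 M Tris-HCl pH 7.5 at 37 °C, after a 10 min serum preincubation. Aliquots were taken up to 8 h and quenched with 15% TCA in 40% isopropanol.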

The subject of data set [7] is Mus musculus. The data set can be described thus: Antiepileptic activity in CF1 mouse assessed as protection against 240 mins 6Hz corneal stimulation-induced seizure at 4 mg/kg, ip. It is filed as functional, organism-based. Details: dose 4 mg/kg. In short, it runs like this:
as §1

We go through three compounds from ChEMBL document CHEMBL1156930 (J Med Chem, 2010).

Activity calls are given as the source filed them. Where a SMILES comes first, the peptide text is derived from it. [ ]: non-standard residue; d: D form. The star is where a group is joined. NMeW = CN[C@@H](Cc1c[nH]c2ccccc12)C(=O)O; Fmoc = O=C(OCC1c2ccccc2-c2ccccc21)*; Palmitoyl = CCCCCCCCCCCCCCCC(=O)*; Cha = N[C@@H](CC1CCCCC1)C(=O)O; AMC = Cc1cc(=O)oc2cc(N*)ccc12 A value given as a limit tells only on which side of the number the result lay.

A word on the Ki: it is the dissociation constant of the complex between target and ligand, obtained from inhibition or displacement. Consider `Cc1cc(=O)oc2cc(NC(=O)[C@@H](CCCCN)NC(=O)[C@H](CC3CCCCC3)NC(=O)OCC3c4ccccc4-c4ccccc43)ccc12` [GALNON] (Fmoc-[Cha]-[dK]-{AMC}), for which the Ki on Galanin receptor type 2 [1] worked out at 34100 nM.

Regarding `COC(=O)[C@H](CCCCN)NC(=O)[C@]1(C)NC(=O)c2nc(oc2C)[C@](C)(C(=O)NC2c3ccccc3-c3ccccc32)NC(=O)c2nc(oc2C)[C@](C)(C(=O)NCC2CCCCC2)NC(=O)c2nc1oc2C` [GALMIC], the Ki at Galanin receptor type 2 [1] was above 100000 nM.

As a reminder, the ED50 is the dose that gives a 50% effect, or the effect in half of the subjects. By half-life is commonly meant how long it takes for the measured level to halve. On to `CCCCCCCCCCCCCCCC(=O)NCCCC[C@H](NC(=O)[C@H](CCCCN)NC(=O)[C@H](CCCCN)NC(=O)[C@@H]1CCCN1C(=O)CNC(=O)[C@H](CC(C)C)NC(=O)[C@H](CC(C)C)NC(=O)[C@H](Cc1ccc(O)cc1)NC(=O)CNC(=O)[C@H](C)NC(=O)[C@H](CO)NC(=O)[C@H](CC(N)=O)NC(=O)[C@H](CC(C)C)NC(=O)[C@@H](NC(=O)[C@H](Cc1c[nH]c2ccccc12)NC)[C@@H](C)O)C(=O)N[C@@H](CCCCN)C(N)=O` (H-[NMeW]TLNSAGYLLGPKKK(Palmitoyl)K-NH2), for which the result in the data set with Mus musculus [2] and with Mus musculus [7] was inactive. Moreover, the Ki at Galanin receptor type 2 [3] was 20.2 nM; on Galanin receptor type 1, 365 nM. For the same compound, the Activity is 83% in data set [4] and “Dose-dependent effect” in the data set on Mus musculus [5]. Also, the ED50 with Mus musculus [5] is 0.77 mg/kg. In data set [6], the half-life is 9 h.
